Data from ChEMBL document CHEMBL1144182, “Antimicrobial and cytotoxic arylazoenamines. Part III: antiviral activity of selected classes of arylazoenamines” (Bioorg Med Chem, 2008).
The source made the active and inactive calls. No rule for the calls is given here.

Test system: not listed separately
Experiment: Cytotoxicity against mock-infected human MT4 cells assessed as reduction in cell viability after 96 hrs by MTT assay
Type: cell-based
Conditions: not given
In short: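 Exponentially growing MT-4 cells seeded at 1 × 10^5 cells/mL in RPMI-1640 with 10% FCS, penicillin and streptomycin, with or without serial compound dilutions. Incubated at 37 °C, 5% CO2; viability read by MTT after 96 h. CC50 is the concentration reducing mock-infected cell viability by 50%.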

Compound | CC50 at 96 h
Clc1ccccc1N1CCN(/C=C/N=N/c2ccccc2)CC1 | 16 µM
CN1C=C(/N=N/c2ccc(Cl)c([N+](=O)[O-])c2)CCC1 | 71 µM
FC(F)(F)c1cccc(/N=N\C2=C3CCCCN3CCC2)c1 | 4 µM
CN1CCC/C1=C\N=N\c1ccc(Br)cc1 | 23 µM
CN1/C(=C\N=N\c2ccccc2)C(C)(C)c2ccccc21.[O-][Cl+3]([O-])([O-])O | 30 µM
CN1C=C(/N=N/c2cccc([N+](=O)[O-])c2)CCC1 | > 100 µM
CN1CCC/C1=C\N=N\c1cc(C(F)(F)F)cc(C(F)(F)F)c1 | 2 µM

Test system: not listed separately
Experiment: Cytotoxicity against mock-infected MDBK cells assessed as reduction in cell viability after 96 hrs by MTT assay
Type: cell-based, Bos taurus
Conditions: cattle
In short: (§1)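 Cytotoxicity run in parallel with the antiviral assays. MDBK seeded at 6 × 10^5 and BHK at 1 × 10^6 cells/mL in maintenance medium with or without serial compound dilutions. Incubated 48–96 h at 37 °C, 5% CO2, then viability read by MTT. CC50 is the concentration reducing mock-infected cell viability by 50%.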

Compound | CC50 at 96 h
Clc1ccccc1N1CCN(/C=C/N=N/c2ccccc2)CC1 | 13 µM
CN1C=C(/N=N/c2ccc(Cl)c([N+](=O)[O-])c2)CCC1 | 61 µM
FC(F)(F)c1cccc(/N=N\C2=C3CCCCN3CCC2)c1 | 8 µM
CN1CCC/C1=C\N=N\c1ccc(Br)cc1 | > 100 µM
CN1/C(=C\N=N\c2ccccc2)C(C)(C)c2ccccc21.[O-][Cl+3]([O-])([O-])O | 20 µM
CN1C=C(/N=N/c2cccc([N+](=O)[O-])c2)CCC1 | > 100 µM
CN1CCC/C1=C\N=N\c1cc(C(F)(F)F)cc(C(F)(F)F)c1 | 36 µM

Test system: Bovine viral diarrhea virus 1
Experiment: Antiviral activity against BVDV infected in MDBK cells assessed as protection against virus-induced cytopathogenicity after 4 days by MTT assay
Type: functional, organism-based
Conditions: Bovine viral diarrhea virus isolates and strains, 96 h
In short: (§2)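 MDBK (BVDV) or BHK-21 (YFV) cells were seeded at 3 × 10^4 or 5 × 10^4 cells/well respectively and grown overnight to confluent monolayers at 37 °C in 5% CO2. Monolayers were infected at m.o.i. 0.01 in serum-free medium. After 1 h, MEM Earle's with 1% FCS was added, with or without serial compound dilutions. After 3–4 days at 37 °C, viability was read by MTT. EC50 was taken as 50% protection from virus-induced cytopathogenicity.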

Compound | EC50
Clc1ccccc1N1CCN(/C=C/N=N/c2ccccc2)CC1 | > 13 µM
CN1C=C(/N=N/c2ccc(Cl)c([N+](=O)[O-])c2)CCC1 | > 61 µM
FC(F)(F)c1cccc(/N=N\C2=C3CCCCN3CCC2)c1 | > 8 µM
CN1CCC/C1=C\N=N\c1ccc(Br)cc1 | 11 µM
CN1/C(=C\N=N\c2ccccc2)C(C)(C)c2ccccc21.[O-][Cl+3]([O-])([O-])O | > 20 µM
CN1C=C(/N=N/c2cccc([N+](=O)[O-])c2)CCC1 | 0.8 µM
CN1CCC/C1=C\N=N\c1cc(C(F)(F)F)cc(C(F)(F)F)c1 | > 36 µM

Test system: not listed separately
Experiment: Cytotoxicity against mock-infected BHK cells assessed as reduction in cell viability after 96 hrs by MTT assay
Type: cell-based, Mesocricetus auratus
Conditions: hamster
In short: as §1

Compound | CC50 at 96 h
Clc1ccccc1N1CCN(/C=C/N=N/c2ccccc2)CC1 | 69 µM
CN1C=C(/N=N/c2ccc(Cl)c([N+](=O)[O-])c2)CCC1 | > 100 µM
FC(F)(F)c1cccc(/N=N\C2=C3CCCCN3CCC2)c1 | 40 µM
CN1CCC/C1=C\N=N\c1ccc(Br)cc1 | > 100 µM
CN1/C(=C\N=N\c2ccccc2)C(C)(C)c2ccccc21.[O-][Cl+3]([O-])([O-])O | 47 µM
CN1C=C(/N=N/c2cccc([N+](=O)[O-])c2)CCC1 | 95 µM
CN1CCC/C1=C\N=N\c1cc(C(F)(F)F)cc(C(F)(F)F)c1 | 48 µM

Test system: Yellow fever virus
Experiment: Antiviral activity against YFV infected in BHK21 cells assessed as protection against virus-induced cytopathogenicity after 4 days by MTT assay
Type: functional, organism-based
Conditions: BHK-21, 96 h
In short: as §2

Compound | EC50
Clc1ccccc1N1CCN(/C=C/N=N/c2ccccc2)CC1 | > 69 µM
CN1C=C(/N=N/c2ccc(Cl)c([N+](=O)[O-])c2)CCC1 | > 100 µM
FC(F)(F)c1cccc(/N=N\C2=C3CCCCN3CCC2)c1 | > 40 µM
CN1CCC/C1=C\N=N\c1ccc(Br)cc1 | > 100 µM
CN1/C(=C\N=N\c2ccccc2)C(C)(C)c2ccccc21.[O-][Cl+3]([O-])([O-])O | > 47 µM
CN1C=C(/N=N/c2cccc([N+](=O)[O-])c2)CCC1 | > 95 µM
CN1CCC/C1=C\N=N\c1cc(C(F)(F)F)cc(C(F)(F)F)c1 | > 48 µM

Test system: not listed separately
Experiment: Cytotoxicity against mock-infected african green monkey Vero76 cells assessed as reduction in cell viability after 96 hrs by MTT assay
Type: cell-based, Vero
Conditions: chlorocebus sabaeus

Compound | CC50 at 96 h
Clc1ccccc1N1CCN(/C=C/N=N/c2ccccc2)CC1 | 14 µM
CN1C=C(/N=N/c2ccc(Cl)c([N+](=O)[O-])c2)CCC1 | > 100 µM
FC(F)(F)c1cccc(/N=N\C2=C3CCCCN3CCC2)c1 | > 100 µM
CN1CCC/C1=C\N=N\c1ccc(Br)cc1 | > 100 µM
CN1/C(=C\N=N\c2ccccc2)C(C)(C)c2ccccc21.[O-][Cl+3]([O-])([O-])O | 73 µM
CN1C=C(/N=N/c2cccc([N+](=O)[O-])c2)CCC1 | > 100 µM
CN1CCC/C1=C\N=N\c1cc(C(F)(F)F)cc(C(F)(F)F)c1 | 93 µM

Test system: Coxsackievirus B2
Experiment: Antiviral activity against CVB2 infected in Vero76 cells assessed as reduction in virus plaque formation after 4 days by MTT assay
Type: functional, organism-based
Conditions: Enterovirus B, Vero 76, 96 h

Compound | EC50
Clc1ccccc1N1CCN(/C=C/N=N/c2ccccc2)CC1 | 5 µM
CN1C=C(/N=N/c2ccc(Cl)c([N+](=O)[O-])c2)CCC1 | > 100 µM
FC(F)(F)c1cccc(/N=N\C2=C3CCCCN3CCC2)c1 | 21 µM
CN1CCC/C1=C\N=N\c1ccc(Br)cc1 | 36 µM
CN1/C(=C\N=N\c2ccccc2)C(C)(C)c2ccccc21.[O-][Cl+3]([O-])([O-])O | > 73 µM
CN1C=C(/N=N/c2cccc([N+](=O)[O-])c2)CCC1 | > 100 µM
CN1CCC/C1=C\N=N\c1cc(C(F)(F)F)cc(C(F)(F)F)c1 | > 93 µM

Test system: Respiratory syncytial virus
Experiment: Antiviral activity against RSV infected in Vero76 cells assessed as reduction in virus plaque formation after 4 days by MTT assay
Type: functional, organism-based
Conditions: human respiratory syncytial virus, Vero 76, 96 h

Compound | EC50
Clc1ccccc1N1CCN(/C=C/N=N/c2ccccc2)CC1 | 5 µM
CN1C=C(/N=N/c2ccc(Cl)c([N+](=O)[O-])c2)CCC1 | > 100 µM
FC(F)(F)c1cccc(/N=N\C2=C3CCCCN3CCC2)c1 | > 100 µM
CN1CCC/C1=C\N=N\c1ccc(Br)cc1 | 20 µM
CN1/C(=C\N=N\c2ccccc2)C(C)(C)c2ccccc21.[O-][Cl+3]([O-])([O-])O | > 73 µM
CN1C=C(/N=N/c2cccc([N+](=O)[O-])c2)CCC1 | > 100 µM
CN1CCC/C1=C\N=N\c1cc(C(F)(F)F)cc(C(F)(F)F)c1 | > 93 µM

Test system: Poliovirus 1
Experiment: Antiviral activity against Sb1 virus infected in Vero76 cells assessed as reduction in virus plaque formation after 4 days by MTT assay
Type: functional, organism-based
Conditions: Enterovirus C, Sabin, Vero 76, 96 h

Compound | EC50
Clc1ccccc1N1CCN(/C=C/N=N/c2ccccc2)CC1 | > 14 µM
CN1C=C(/N=N/c2ccc(Cl)c([N+](=O)[O-])c2)CCC1 | > 100 µM
FC(F)(F)c1cccc(/N=N\C2=C3CCCCN3CCC2)c1 | > 100 µM
CN1CCC/C1=C\N=N\c1ccc(Br)cc1 | > 100 µM
CN1/C(=C\N=N\c2ccccc2)C(C)(C)c2ccccc21.[O-][Cl+3]([O-])([O-])O | > 73 µM
CN1C=C(/N=N/c2cccc([N+](=O)[O-])c2)CCC1 | > 100 µM
CN1CCC/C1=C\N=N\c1cc(C(F)(F)F)cc(C(F)(F)F)c1 | > 93 µM

Test system: Human immunodeficiency virus 1
Experiment: Antiviral activity against HIV1 infected in MT4 cells assessed as virus-induced cytopathogenicity after 4 days
Type: functional, organism-based
Conditions: not given

Compound | Activity
Clc1ccccc1N1CCN(/C=C/N=N/c2ccccc2)CC1 | inactive
CN1C=C(/N=N/c2ccc(Cl)c([N+](=O)[O-])c2)CCC1 | inactive
FC(F)(F)c1cccc(/N=N\C2=C3CCCCN3CCC2)c1 | inactive
CN1CCC/C1=C\N=N\c1ccc(Br)cc1 | inactive
CN1/C(=C\N=N\c2ccccc2)C(C)(C)c2ccccc21.[O-][Cl+3]([O-])([O-])O | inactive
CN1C=C(/N=N/c2cccc([N+](=O)[O-])c2)CCC1 | inactive
CN1CCC/C1=C\N=N\c1cc(C(F)(F)F)cc(C(F)(F)F)c1 | inactive

Test system: Vaccinia virus
Experiment: Antiviral activity against VV infected in Vero76 cells assessed as reduction in virus plaque formation after 4 days by MTT assay
Type: functional, organism-based
Conditions: Orthopoxvirus vaccinia; Vero 76

Compound | Activity
Clc1ccccc1N1CCN(/C=C/N=N/c2ccccc2)CC1 | inactive
CN1C=C(/N=N/c2ccc(Cl)c([N+](=O)[O-])c2)CCC1 | inactive
FC(F)(F)c1cccc(/N=N\C2=C3CCCCN3CCC2)c1 | inactive
CN1CCC/C1=C\N=N\c1ccc(Br)cc1 | inactive
CN1/C(=C\N=N\c2ccccc2)C(C)(C)c2ccccc21.[O-][Cl+3]([O-])([O-])O | inactive
CN1C=C(/N=N/c2cccc([N+](=O)[O-])c2)CCC1 | inactive
CN1CCC/C1=C\N=N\c1cc(C(F)(F)F)cc(C(F)(F)F)c1 | inactive

Test system: Vesicular stomatitis virus
Experiment: Antiviral activity against VSV infected in Vero76 cells assessed as reduction in virus plaque formation after 4 days by MTT assay
Type: functional, organism-based
Conditions: Vero 76

Compound | Activity
Clc1ccccc1N1CCN(/C=C/N=N/c2ccccc2)CC1 | inactive
CN1C=C(/N=N/c2ccc(Cl)c([N+](=O)[O-])c2)CCC1 | inactive
FC(F)(F)c1cccc(/N=N\C2=C3CCCCN3CCC2)c1 | inactive
CN1CCC/C1=C\N=N\c1ccc(Br)cc1 | inactive
CN1/C(=C\N=N\c2ccccc2)C(C)(C)c2ccccc21.[O-][Cl+3]([O-])([O-])O | inactive
CN1C=C(/N=N/c2cccc([N+](=O)[O-])c2)CCC1 | inactive
CN1CCC/C1=C\N=N\c1cc(C(F)(F)F)cc(C(F)(F)F)c1 | inactive
